Assay results: ChEMBL document CHEMBL1944532, “Synthesis and evaluation of anticancer activity of some novel 6-aryl-2-(p-sulfamylphenyl)-pyridazin-3(2H)-ones” (Eur J Med Chem, 2012)

Tests used:
SR = assay: Cytotoxicity against human SR cells after 48 hrs by SRB assay; assay type: functional; details: read-out: GI50
How it was run: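 NCI 60-cell-line five-dose screen. Cells were grown in 1640 medium with 5% fetal calf serum and 2 mM L-glutamine, with inoculum density set by cell line, and pre-incubated 24 h. Compound in DMSO was added at 10^-4 to 10^-8 M (10-fold steps) with 48 h continuous exposure. Growth was read by SRB protein assay, and GI50, TGI and LC50 were derived from dose-response.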

NCI-H522 = assay: Cytotoxicity against human NCI-H522 cells after 48 hrs by SRB assay; assay type: functional; details: NCI-H522, 48 h, read-out: GI50
How it was run: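 NCI five-dose screen on the ~60-line human tumor panel. Cells grown in RPMI-1640 with 5% fetal calf serum and 2 mM L-glutamine, seeded at line-dependent density and preincubated 24 h. Compound added from DMSO at 10-fold dilutions from 10^-4 to 10^-8 M, continuous exposure 48 h. Growth read by sulforhodamine B protein stain. GI50, TGI and LC50 derived per line.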

## O=c1[nH]cc(F)c(=O)[nH]1 [FLUOROURACIL]
SR
  GI50: 0.0238 µM
NCI-H522
  GI50: 7.28 µM
